ChEMBL document CHEMBL5329165, “Design, synthesis and biological evaluation of phenanthridine amide and 1,2,3-triazole analogues against Mycobacterium tuberculosis” (RSC Med Chem, 2023)
≈ marks a conversion by molar mass, not a printed value.

Columns and labels:
[1] = Cytotoxicity against human HepG2 cells assessed as reduction in cell viability by alamar blue assay; assay type: toxicity, cell-based
Outline: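 HepG2 cells grown in Glutamax DMEM with 10% (v/v) FBS and antibiotics, seeded in 96-well plates at 37°C, 5% CO₂. Viability measured by Alamar Blue staining per manufacturer's protocol; CC₅₀ derived.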

[2] = test system: Mycobacterium tuberculosis; assay: Antimycobacterial activity against non-replicating Mycobacterium tuberculosis H37Rv ATCC 27294 incubated for 10 days under anaerobic condition followed by treatment under aerobic condition and measured on day 11 by luminescence based low oxygen recovery assay; assay type: functional; conditions: H37Rv ATCC 27294, 264 h, time 11 day
Outline: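 Low-oxygen recovery assay with H37Rv carrying autoluminescent LuxABCDE plasmid, adapted to low oxygen. Cells in 7H12 broth, sonicated 15 s, inoculum 5 x 10⁵ to 2 x 10⁶ CFU/mL, with twofold compound dilutions. Anaerobic (<0.16% O₂; 10% H₂, 5% CO₂, N₂) at 37°C for 10 days, then 28 h aerobic recovery (5% CO₂ air). Luminescence read day 11; MIC at 90% signal reduction versus untreated controls.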

[3] = test system: Mycobacterium tuberculosis; assay: Antimycobacterial activity against replicating Mycobacterium tuberculosis H37Rv ATCC 27294 incubated for 7 days by microplate alamar blue assay; assay type: functional; conditions: H37Rv ATCC 27294, 168 h, time 7 day
Outline: (§1)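 H37Rv (ATCC 27294) in 7H12 broth (7H9 with casitone, BSA, catalase, palmitic acid). Compounds from DMSO in twofold serial dilution; final inoculum 3 to 5 X10⁵ cells/mL; 7 days at 37°C. Resazurin plus Tween 80 added, 18–24 h more at 37°C. Fluorescence read at 530 nm excitation/590 nm emission. MIC is the lowest concentration giving 90% fluorescence reduction versus untreated bacteria.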

[4] = test system: Mycobacterium tuberculosis; assay: Antibacterial activity against Mycobacterium tuberculosis H37Rv incubated for 7 days by alamar blue reagent based fluorescence plate reader analysis; assay type: functional; conditions: 168 h, time 7 day; outline: as §1
[5] = test system: Mycobacterium tuberculosis; assay: Antimycobacterial activity against Mycobacterium tuberculosis H37Ra by microplate alamar blue assay; assay type: functional
[6] = test system: Mycobacterium tuberculosis; assay: Antibacterial activity against Mycobacterium tuberculosis H37Rv ATCC 27294 by microplate alamar blue assay; assay type: functional; outline: as §1
[7] = test system: Mycobacterium tuberculosis; assay: Antibacterial activity against Mycobacterium tuberculosis H37Rv; assay type: functional; outline: as §1

Row | SMILES | CC50 [1] [µM] | MIC [2] [µM] | MIC [3] [µM] | other results
1 | Nc1nc2ccccc2c2ccccc12 | 30.5 | 62.1 (≈ 12.1 µg/mL) | 61.3 (≈ 11.9 µg/mL) | –
2 | Cc1ccc2nc(C)c(C(=O)NCCCC3CCCCC3)n2c1 | – | – | – | MIC [4]: 0.1 µM (≈ 0.0313 µg/mL)
3 | O=C(Nc1nc2ccccc2c2ccccc12)c1cnccn1 | 53 | > 333 | > 333 | –
4 | Cc1nc2c3ccccc3c3ccccc3n2c1C(=O)NCc1cn(-c2ccc([N+](=O)[O-])cc2Br)nn1 | – | 180 (≈ 100 µg/mL) | 180 (≈ 100 µg/mL) | –
5 | O=C(Cc1ccc(Br)cc1)Nc1nc2ccccc2c2ccccc12 | > 50 | > 256 | > 256 | –
6 | O=C(/C=C/c1ccccc1)Nc1nc2ccccc2c2ccccc12 | – | > 308 | > 308 | –
7 | Cc1nc2c3ccccc3c3ccccc3n2c1C(=O)NCc1cn(-c2cccc([N+](=O)[O-])c2)nn1 | 71.9 | 87.4 (≈ 41.7 µg/mL) | 84.3 (≈ 40.2 µg/mL) | –
8 | C#CCNC(=O)c1c(C)nc2c3ccccc3c3ccccc3n12 | – | > 319 | > 319 | –
9 | O=C(Cc1ccccc1)Nc1nc2ccccc2c2ccccc12 | > 50 | 267 (≈ 83.5 µg/mL) | 294 (≈ 91.8 µg/mL) | –
10 | Nc1cccc(C(=O)Nc2nc3ccccc3c3ccccc23)c1 | 56.9 | 151 (≈ 47.2 µg/mL) | 150 (≈ 46.9 µg/mL) | –
11 | O=C(Nc1nc2ccccc2c2ccccc12)c1ccccc1I | – | > 236 | > 236 | –
12 | Nc1ccc(C(=O)Nc2nc3ccccc3c3ccccc23)cc1 | 32.1 | 85.8 (≈ 26.9 µg/mL) | 78.3 (≈ 24.5 µg/mL) | –
13 | CCCCCC(=O)Nc1nc2ccccc2c2ccccc12 | 79.5 | 79.8 (≈ 23.3 µg/mL) | > 342 | –
14 | COc1ccc(-n2cc(CNC(=O)c3c(C)nc4c5ccccc5c5ccccc5n34)nn2)c([N+](=O)[O-])c1 | – | 106 (≈ 53.6 µg/mL) | 94 (≈ 47.7 µg/mL) | –
15 | O=C(Nc1ccc(Cl)cn1)c1cccc(C(F)(F)F)c1 | – | – | – | MIC [5]: 109 µM (≈ 32.7 µg/mL)
16 | Cc1nc2c3ccccc3c3ccccc3n2c1C(=O)NCc1cn(-c2cccc(C(F)(F)F)c2)nn1 | 82.3 | 89.5 (≈ 44.8 µg/mL) | 184 (≈ 92 µg/mL) | –
17 | O=C(Cc1c[nH]c2ccccc12)Nc1nc2ccccc2c2ccccc12 | 32.1 | 69 (≈ 24.2 µg/mL) | 125 (≈ 44.1 µg/mL) | –

Row | SMILES | CC50 [1] [µM] | MIC [2] [µM] | MIC [3] [µM] | other results
18 | CCc1ccc(-n2cc(CNC(=O)c3c(C)nc4c5ccccc5c5ccccc5n34)nn2)cc1 | – | > 217 | > 217 | –
19 | CCc1nc2ccc(C)cn2c1C(=O)NCCOc1ccc(N2CCC(=NOC)CC2)cc1 | – | – | – | MIC [6]: < 0.035 µM
20 | Cc1nc2c3ccccc3c3ccccc3n2c1C(=O)NCc1cn(-c2ccc(Cl)c(Cl)c2[N+](=O)[O-])nn1 | – | > 183 | > 183 | –
21 | Cc1nc2c3ccccc3c3ccccc3n2c1C(=O)NCc1cn(-c2ccc(C(F)(F)F)cc2)nn1 | 84.4 | 93 (≈ 46.5 µg/mL) | > 200 | –
22 | CCCCCCCC(=O)Nc1nc2ccccc2c2ccccc12 | > 50 | 300 (≈ 96.2 µg/mL) | > 312 | –
23 | Cc1cc(C)cc(-n2cc(CNC(=O)c3c(C)nc4c5ccccc5c5ccccc5n34)nn2)c1 | 90.7 | 208 (≈ 95.9 µg/mL) | > 217 | –
24 | O=C(Nc1nc2ccccc2c2ccccc12)c1cccc(Cl)c1 | – | > 300 | > 300 | –
25 | N#Cc1ccc(Cn2cc(CNC(=O)c3cn4ccccc4n3)nn2)cc1 | – | – | – | MIC [7]: 1560 µM (≈ 558 µg/mL)
26 | O=C(CCCc1c[nH]c2ccccc12)Nc1nc2ccccc2c2ccccc12 | 30 | 218 (≈ 82.8 µg/mL) | 70.6 (≈ 26.8 µg/mL) | –
27 | Cc1nc2c3ccccc3c3ccccc3n2c1C(=O)NCc1cn(-c2ccccc2Cl)nn1 | – | > 214 | > 214 | –
28 | C#CCCC(=O)Nc1nc2ccccc2c2ccccc12 | 22.6 | > 365 | > 365 | –
29 | O=C(NCc1ccc(N2CCC(Cl)CC2)cc1)c1cc([N+](=O)[O-])cc([N+](=O)[O-])c1 | – | – | – | MIC [6]: 0.038 µM (≈ 0.0159 µg/mL)
30 | Cc1ccc(-n2cc(CNC(=O)c3c(C)nc4c5ccccc5c5ccccc5n34)nn2)cc1C | – | 78.8 (≈ 36.3 µg/mL) | 41.5 (≈ 19.1 µg/mL) | –
31 | COc1nc2ccc(Br)cc2cc1[C@@H](c1ccccc1)[C@@](O)(CCN(C)C)c1cccc2ccccc12 [BEDAQUILINE] | – | 0.216 (≈ 0.12 µg/mL) | 0.054 (≈ 0.03 µg/mL) | –
32 | NNC(=O)c1ccncc1 [ISONIAZID] | – | 560 (≈ 76.8 µg/mL) | 2.62 (≈ 0.36 µg/mL) | –
33 | CO[C@H]1/C=C/O[C@@]2(C)Oc3c(C)c(O)c4c(O)c(c(/C=N/N5CCN(C)CC5)c(O)c4c3C2=O)NC(=O)/C(C)=C\C=C\[C@H](C)[C@H](O)[C@@H](C)[C@@H](O)[C@@H](C)[C@H](OC(C)=O)[C@@H]1C [RIFAMPIN] | – | 0.145 (≈ 0.119 µg/mL) | 0.073 (≈ 0.0601 µg/mL) | –
